From PMC10205775 (Saudi Pharmaceutical Journal : SPJ, 2023) come the findings set out here.

What is called IC50 is the concentration that gives 50% inhibition.

For one test, the system named is HepG2. Description: MTT antiproliferative assay, HepG2. The following applies: Homo sapiens, HepG2, read-out: In vitro Cytotoxicity IC50 HepG2. The test is classed as cell-based. On the technique in general: Tetrazolium dyes change colour on reduction, which living cells bring about.
In another test the test system is MDA-MB-231. Description: MTT antiproliferative assay, MDA-MB-231. The format is cell-based. Particulars: Homo sapiens, MDA-MB-231, read-out: In vitro Cytotoxicity IC50 MDA-MB-231.
Another test relates to HeLa. In words: MTT antiproliferative assay, HeLa. The following applies: Homo sapiens, read-out: In vitro Cytotoxicity IC50 HeLa.
A further test concerns MCF-7. In words: MTT antiproliferative assay, MCF-7. The following applies: Homo sapiens, MCF7, read-out: In vitro Cytotoxicity IC50 MCF-7.
Test [1] deals with HepG2, MCF-7, MDA-MB-231 and HeLa. In words: MTT antiproliferative assay, all tested cell lines. The format is cell-based. The following applies: Homo sapiens, read-out: IC50 values against all tested cell lines (range).
The next test has as its target CDK2 (Homo sapiens, UniProt P24941). Description: In vitro protein kinase assay, CDK2. The format is biochemical.
The next test concerns the target EGFR (Homo sapiens, UniProt P00533). Description: In vitro protein kinase assay, EGFR. The test is classed as biochemical.
For the next test, the target named is Her2 (Homo sapiens, UniProt P04626). Description: In vitro protein kinase assay, Her2. The format is biochemical.
The next test deals with VEGFR2 (Homo sapiens, UniProt P35968). Description: In vitro protein kinase assay, VEGFR2. The test is classed as biochemical.
Test [2] has as its system HepG2 cells. In words: Cell cycle distribution by flow cytometry. The test is classed as cell-based, human. Particulars: 8.39 μM of compound 7, 24 h. For orientation: In flow cytometry, cells or beads pass a laser one at a time.
The subject of test [3] is HepG2 cells. Description: Annexin-V/propidium iodide double staining apoptosis assay. The format is cell-based, human. Particulars: 24 h incubation.
The next test concerns Caspase 3. Description: Apoptotic protein expression, Caspase 3. The format is cell-based, human. Particulars: HepG2 cells, 8.39 μM of compound 7, 24 h; control = 1. The method in brief: (§1)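 HepG2 cells were incubated with 8.39 μM test compound for 24 h. Apoptotic protein levels were measured by a previously reported method. Expression was normalised to β-actin and given as fold change versus untreated HepG2 cells, which were set to 1. Values are means of three experiments.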

The next test relates to Caspase 9. Description: Apoptotic protein expression, Caspase 9. The test is classed as cell-based, human. The following applies: HepG2 cells, 8.39 μM of compound 7, 24 h; control = 1. The method in brief: as §1

“And” between values parts separate entries of the source, which are not always exact repeats. Identical values can stand only once.

Chain of EGFR (P00533 25-1210): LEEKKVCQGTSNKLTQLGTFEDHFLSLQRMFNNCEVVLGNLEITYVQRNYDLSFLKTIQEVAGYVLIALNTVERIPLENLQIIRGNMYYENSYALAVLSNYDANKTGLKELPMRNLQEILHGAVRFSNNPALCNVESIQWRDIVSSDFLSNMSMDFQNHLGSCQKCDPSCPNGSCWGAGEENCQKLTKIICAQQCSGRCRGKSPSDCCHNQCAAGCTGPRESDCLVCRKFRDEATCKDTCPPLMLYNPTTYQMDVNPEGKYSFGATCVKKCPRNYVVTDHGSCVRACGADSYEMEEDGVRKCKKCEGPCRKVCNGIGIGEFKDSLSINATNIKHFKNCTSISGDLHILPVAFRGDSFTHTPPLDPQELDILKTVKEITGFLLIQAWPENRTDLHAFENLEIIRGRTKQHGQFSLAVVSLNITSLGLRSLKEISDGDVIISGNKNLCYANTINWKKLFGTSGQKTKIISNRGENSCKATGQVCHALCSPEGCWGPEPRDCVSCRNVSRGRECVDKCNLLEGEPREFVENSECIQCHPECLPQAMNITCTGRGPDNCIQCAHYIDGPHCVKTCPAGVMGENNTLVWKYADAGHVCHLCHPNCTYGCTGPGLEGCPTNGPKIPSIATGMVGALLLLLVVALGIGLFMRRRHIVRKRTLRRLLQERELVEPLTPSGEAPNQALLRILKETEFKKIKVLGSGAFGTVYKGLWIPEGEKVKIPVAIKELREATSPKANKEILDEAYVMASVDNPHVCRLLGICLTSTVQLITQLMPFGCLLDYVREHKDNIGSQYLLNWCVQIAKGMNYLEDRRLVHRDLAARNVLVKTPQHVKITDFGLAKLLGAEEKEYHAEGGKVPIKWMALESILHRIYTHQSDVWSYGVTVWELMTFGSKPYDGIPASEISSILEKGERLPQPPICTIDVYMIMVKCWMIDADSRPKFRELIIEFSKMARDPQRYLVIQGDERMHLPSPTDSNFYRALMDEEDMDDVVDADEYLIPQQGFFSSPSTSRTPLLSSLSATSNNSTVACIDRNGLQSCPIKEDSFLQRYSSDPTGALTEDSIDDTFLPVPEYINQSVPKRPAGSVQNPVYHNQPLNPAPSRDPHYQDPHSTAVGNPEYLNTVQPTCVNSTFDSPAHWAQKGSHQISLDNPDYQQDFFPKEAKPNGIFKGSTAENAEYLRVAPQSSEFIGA
Chain of Her2 (P04626 23-1255): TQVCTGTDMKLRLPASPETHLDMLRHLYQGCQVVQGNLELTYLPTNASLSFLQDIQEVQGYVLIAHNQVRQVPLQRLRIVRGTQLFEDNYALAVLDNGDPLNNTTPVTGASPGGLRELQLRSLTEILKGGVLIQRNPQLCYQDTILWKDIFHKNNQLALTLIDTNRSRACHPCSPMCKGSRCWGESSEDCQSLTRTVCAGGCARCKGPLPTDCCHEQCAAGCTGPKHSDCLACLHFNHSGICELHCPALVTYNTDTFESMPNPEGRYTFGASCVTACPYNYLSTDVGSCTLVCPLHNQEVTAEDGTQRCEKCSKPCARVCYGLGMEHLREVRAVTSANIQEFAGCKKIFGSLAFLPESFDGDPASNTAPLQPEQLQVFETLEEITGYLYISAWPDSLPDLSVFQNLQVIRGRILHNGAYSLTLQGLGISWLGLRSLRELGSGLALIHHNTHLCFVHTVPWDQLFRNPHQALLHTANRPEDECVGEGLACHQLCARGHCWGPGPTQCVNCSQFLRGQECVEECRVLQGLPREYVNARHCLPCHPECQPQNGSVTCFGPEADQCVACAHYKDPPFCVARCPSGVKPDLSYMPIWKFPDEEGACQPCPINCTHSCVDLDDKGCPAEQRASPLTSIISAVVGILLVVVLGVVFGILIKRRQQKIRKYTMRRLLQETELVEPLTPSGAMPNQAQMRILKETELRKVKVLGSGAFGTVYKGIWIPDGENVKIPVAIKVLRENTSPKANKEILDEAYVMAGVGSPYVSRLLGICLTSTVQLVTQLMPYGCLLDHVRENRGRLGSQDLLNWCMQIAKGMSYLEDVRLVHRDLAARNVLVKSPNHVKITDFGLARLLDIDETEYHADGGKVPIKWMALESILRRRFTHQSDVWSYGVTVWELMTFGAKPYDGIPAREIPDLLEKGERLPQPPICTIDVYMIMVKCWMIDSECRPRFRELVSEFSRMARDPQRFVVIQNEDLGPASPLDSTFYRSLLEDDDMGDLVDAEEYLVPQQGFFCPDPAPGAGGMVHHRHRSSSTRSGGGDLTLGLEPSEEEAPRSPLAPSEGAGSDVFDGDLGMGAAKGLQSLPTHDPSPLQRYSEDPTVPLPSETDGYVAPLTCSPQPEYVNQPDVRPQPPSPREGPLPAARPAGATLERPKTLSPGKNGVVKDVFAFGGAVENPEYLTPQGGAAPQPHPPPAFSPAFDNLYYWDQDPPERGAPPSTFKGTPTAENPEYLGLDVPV
Chain of VEGFR2 (P35968 20-1356): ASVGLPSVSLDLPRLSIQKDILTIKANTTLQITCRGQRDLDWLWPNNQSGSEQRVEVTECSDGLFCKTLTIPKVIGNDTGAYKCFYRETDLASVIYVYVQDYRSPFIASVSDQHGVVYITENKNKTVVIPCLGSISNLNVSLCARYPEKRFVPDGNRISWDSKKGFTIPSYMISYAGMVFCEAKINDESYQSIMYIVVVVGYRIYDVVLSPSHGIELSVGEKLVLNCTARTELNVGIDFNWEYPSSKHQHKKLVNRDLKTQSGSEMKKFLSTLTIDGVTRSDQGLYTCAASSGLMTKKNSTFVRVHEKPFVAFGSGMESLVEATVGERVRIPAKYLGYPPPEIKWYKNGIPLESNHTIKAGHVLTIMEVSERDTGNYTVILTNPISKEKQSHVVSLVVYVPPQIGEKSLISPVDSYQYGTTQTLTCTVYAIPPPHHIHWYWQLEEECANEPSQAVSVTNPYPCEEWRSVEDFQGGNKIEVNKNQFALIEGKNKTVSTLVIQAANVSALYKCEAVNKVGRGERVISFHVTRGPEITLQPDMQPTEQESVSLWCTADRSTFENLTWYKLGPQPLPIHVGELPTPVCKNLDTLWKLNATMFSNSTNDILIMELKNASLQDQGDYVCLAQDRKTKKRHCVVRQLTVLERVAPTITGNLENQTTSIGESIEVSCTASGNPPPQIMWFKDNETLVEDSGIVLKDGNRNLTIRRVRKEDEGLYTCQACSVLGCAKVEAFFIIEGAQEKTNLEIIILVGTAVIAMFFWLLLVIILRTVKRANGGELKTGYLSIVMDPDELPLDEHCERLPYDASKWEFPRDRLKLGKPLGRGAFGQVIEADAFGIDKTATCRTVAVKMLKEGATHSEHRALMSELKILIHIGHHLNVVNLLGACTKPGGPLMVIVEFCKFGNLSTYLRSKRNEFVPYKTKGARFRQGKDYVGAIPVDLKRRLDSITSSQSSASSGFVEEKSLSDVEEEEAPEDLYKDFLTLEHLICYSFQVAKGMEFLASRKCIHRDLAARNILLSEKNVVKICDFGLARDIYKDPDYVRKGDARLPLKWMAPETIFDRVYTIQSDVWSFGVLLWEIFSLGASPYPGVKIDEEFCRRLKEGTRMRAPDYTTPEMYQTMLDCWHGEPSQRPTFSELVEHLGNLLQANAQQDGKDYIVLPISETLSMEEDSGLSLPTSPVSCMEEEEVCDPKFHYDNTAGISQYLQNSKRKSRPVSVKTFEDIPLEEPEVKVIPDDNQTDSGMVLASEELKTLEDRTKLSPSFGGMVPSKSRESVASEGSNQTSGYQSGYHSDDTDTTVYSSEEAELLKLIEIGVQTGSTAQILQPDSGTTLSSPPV

As for `O=C1Nc2ccc(Cl)cc2C1=NNc1ncnc2[nH]ccc12` [Compound 4, 3-(2-(7H-pyrrolo[2,3-d]pyrimidin-4-yl)hydrazineylidene)-5-chloroindolin-2-one], the IC50 in the test on HepG2 was 28.4 ± 2.1 µM; with MDA-MB-231 it was 21.1 ± 1.8 µM; with HeLa, 24.2 ± 1.8 µM; in the test with MCF-7, 33.9 ± 2.2 µM.
As for `Cc1ccc2c(c1)C(=NNc1ncnc3[nH]ccc13)C(=O)N2` [Compound 6, 3-(2-(7H-pyrrolo[2,3-d]pyrimidin-4-yl)hydrazineylidene)-5-methylindolin-2-one], the IC50 was 11.7 ± 0.9 µM with HepG2; 15.2 ± 1.1 µM in the test with MDA-MB-231; 7.86 to 27.6 µM in test [1]; 19.8 ± 1.3 µM in the test on HeLa; 27.6 ± 2 µM with MCF-7.
In the same order, the values of `O=C1Nc2ccccc2C1=NNc1ncnc2[nH]ccc12` [Compound 3, 3-(2-(7H-pyrrolo[2,3-d]pyrimidin-4-yl)hydrazineylidene)indolin-2-one] are 19.1 ± 1.4 µM, 7.86 ± 0.6 µM, 7.86 to 27.6 µM, 9.86 ± 0.7 µM and 14.2 ± 1.2 µM.
For `COc1ccc2c(c1)C(=NNc1ncnc3[nH]ccc13)C(=O)N2` [Compound 7, 3-(2-(7H-pyrrolo[2,3-d]pyrimidin-4-yl)hydrazineylidene)-5-methoxyindolin-2-one], the IC50 with HepG2 turned out to be 8.39 ± 0.7 µM. The IC50 in the test on MDA-MB-231 came out at 5.28 ± 0.3 µM. For the same molecule, the IC50 against CDK2 amounted to 0.302 ± 0.016 µM. The molecule also gave a half-inhibitory concentration (IC50) on EGFR of 0.166 ± 0.01 µM. On Her2, this molecule returned an IC50 of 0.157 ± 0.022 µM. Moreover, the IC50 against VEGFR2 amounted to 0.224 ± 0.012 µM. In addition, in the test on HepG2 cells [2], the “DNA content (%) %G1” value amounted to 54.22%, the “DNA content (%) %G2/M” value is 11.02%, the “DNA content (%) %S” value was found to be 34.76% and the “DNA content (%) %Sub–G1” value is listed as 32.34%. The “increase of the DNA in the sub-G1 compared to untreated cells” value with HepG2 cells [2] is 17 fold. In the test on HepG2 cells [3], the “Apoptosis Early” value worked out at 9.91%, the “Apoptosis Late” value was 15.92%, the “Apoptosis Total” value is given as 32.34% and the Necrosis is listed as 6.51%. Moreover, the “Folds of gene expression (Normalized to β-actin) Caspase 3” value with Caspase 3 was 5.42 fold and 5.421 fold. Further, in the test on Caspase 9, the “Folds of gene expression (Normalized to β-actin) Caspase 9” value is 3.3 fold and 3.295 fold. Further, in the test with HeLa, the IC50 amounted to 6.37 ± 0.3 µM. Besides, the IC50 in the test with MCF-7 was 9.08 ± 0.7 µM.
Regarding `O=C1Nc2ccc([N+](=O)[O-])cc2C1=NNc1ncnc2[nH]ccc12` [Compound 8, 3-(2-(7H-pyrrolo[2,3-d]pyrimidin-4-yl)hydrazineylidene)-5-nitroindolin-2-one], the IC50 in the test on HepG2 is 52.1 ± 2.9 µM; with MDA-MB-231, 36.9 ± 2.4 µM; in the test with HeLa it was 38 ± 2.2 µM; with MCF-7 it was 48.5 ± 2.8 µM.
Regarding `O=C1Nc2ccc(F)cc2C1=NNc1ncnc2[nH]ccc12` [Compound 5, 3-(2-(7H-pyrrolo[2,3-d]pyrimidin-4-yl)hydrazineylidene)-5-fluoroindolin-2-one], the IC50 in the test on HepG2 amounted to 37.3 ± 2.5 µM; in the test with MDA-MB-231 it was 32.5 ± 2.1 µM; in the test on HeLa, 29.1 ± 2 µM; in the test on MCF-7, 41.6 ± 2.6 µM.
On to `COc1cccc2c1C(=O)c1c(O)c3c(c(O)c1C2=O)C[C@@](O)(C(=O)CO)C[C@@H]3O[C@H]1C[C@H](N)[C@H](O)[C@H](C)O1` [Doxorubicin, reference compound], for which the IC50 with HepG2 stood at 4.5 ± 0.2 µM.
